Data from ChEMBL document CHEMBL1158589, “Benzimidazole and imidazole inhibitors of histone deacetylases: Synthesis and biological activity” (Bioorg Med Chem Lett, 2010).
The source made the active and inactive calls. No cut-off for these calls is given here.

Columns and labels:
PANC-1 [1] = assay: Induction of histone H4 hyperacetylation in human PANC1 cells xenografted in mouse at 50 mg/kg, ip; format: functional, organism-based; set-up: dose 50 mg/kg
Method in brief: (§1)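 Mice bearing PANC-1 tumors given a single intraperitoneal dose of 50 mg/kg, vehicle control. Tumors harvested at set time points up to about 24 h. Whole tissue lysates Western blotted with antibodies to acetylated histone H3 or H4, actin as loading control.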

HL-60 [2] = assay: Cytotoxicity against human HL60 cells assessed as NADH level after 72 hrs by MTS cells; format: functional, cell-based; conditions: HL-60, 72 h
Method in brief: (§2)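 Human A549 lung, HL60 leukemia and PC3 prostate cancer lines incubated with compound for 72 h. Viability read by MTS colorimetric assay from remaining NADH; EC50 calculated; mean of at least two experiments.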

PANC-1 [3] = assay: Induction of histone H3 hyperacetylation in human PANC1 cells xenografted in mouse at 50 mg/kg, ip; format: functional, organism-based; set-up: dose 50 mg/kg; method in brief: as §1
PC-3 = assay: Cytotoxicity against human PC3 cells assessed as NADH level after 72 hrs by MTS cells; format: functional, cell-based; conditions: PC-3, 72 h; method in brief: as §2
HL-60 [4] = assay: Induction of histone H3 hyperacetylation in human HL60 cells after 4 hrs by Western blotting; format: functional, cell-based; conditions: HL-60, 4 h
Method in brief: (§3)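 HL60 leukemia cells exposed 4 h to 2.5-fold serial dilutions of compound, DMSO control. Whole-cell lysates Western blotted for acetylated histone H3 and H4, PCNA as loading control. Signals quantified to give the half-maximal response concentration.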

HCT-116 [5] = assay: Antitumor activity against human HCT116 cells xenografted in mouse assessed as tumor growth inhibition at 25 mg/kg, ip qd for 5 days per week; format: functional; conditions: route intraperitoneal
Method in brief: (§4)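 Human HCT116 colon xenografts in mice; intraperitoneal dosing qdx5 per week, 15 doses in total. %T/C calculated when vehicle-treated mice reached 1 g median tumor size, 10 days after the last dose.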

A549 = assay: Cytotoxicity against human A549 cells assessed as NADH level after 72 hrs by MTS cells; format: functional, cell-based; conditions: A549, 72 h; method in brief: as §2
Mus musculus [6] = assay: Toxicity in human HCT116 cells xenografted mouse assessed as change in body weight at 15 mg/kg, […]; format: organism-based, HCT-116; set-up: dose 15 mg/kg, route intraperitoneal; conditions: in vivo, ip, 120 h
Histone deacetylase 8 = target: T1, Histone deacetylase 8 (Homo sapiens, UniProt Q9BY41); assay: Inhibition of human recombinant HDAC8
T1 sequence (Q9BY41 whole entry): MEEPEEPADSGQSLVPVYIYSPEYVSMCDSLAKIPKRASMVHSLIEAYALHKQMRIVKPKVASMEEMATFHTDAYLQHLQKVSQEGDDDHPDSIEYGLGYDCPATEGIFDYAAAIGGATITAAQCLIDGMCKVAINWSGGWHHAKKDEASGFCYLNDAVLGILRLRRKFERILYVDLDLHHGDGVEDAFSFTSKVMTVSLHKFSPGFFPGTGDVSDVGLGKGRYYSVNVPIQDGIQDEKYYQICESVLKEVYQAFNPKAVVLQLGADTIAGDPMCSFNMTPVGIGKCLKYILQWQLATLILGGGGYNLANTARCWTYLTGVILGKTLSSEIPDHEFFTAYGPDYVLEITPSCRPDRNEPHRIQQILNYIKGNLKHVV

Mus musculus [7] = assay: Toxicity in human HCT116 cells xenografted mouse assessed as change in body weight at 25 mg/kg, […]; format: organism-based, HCT-116; set-up: dose 25 mg/kg, route intraperitoneal; conditions: in vivo, ip, 120 h
[8] = target: T2, Protein deacetylase HDAC6 (Homo sapiens, UniProt Q9UBN7); assay: Inhibition of human recombinant HDAC6
T2 sequence (Q9UBN7 whole entry): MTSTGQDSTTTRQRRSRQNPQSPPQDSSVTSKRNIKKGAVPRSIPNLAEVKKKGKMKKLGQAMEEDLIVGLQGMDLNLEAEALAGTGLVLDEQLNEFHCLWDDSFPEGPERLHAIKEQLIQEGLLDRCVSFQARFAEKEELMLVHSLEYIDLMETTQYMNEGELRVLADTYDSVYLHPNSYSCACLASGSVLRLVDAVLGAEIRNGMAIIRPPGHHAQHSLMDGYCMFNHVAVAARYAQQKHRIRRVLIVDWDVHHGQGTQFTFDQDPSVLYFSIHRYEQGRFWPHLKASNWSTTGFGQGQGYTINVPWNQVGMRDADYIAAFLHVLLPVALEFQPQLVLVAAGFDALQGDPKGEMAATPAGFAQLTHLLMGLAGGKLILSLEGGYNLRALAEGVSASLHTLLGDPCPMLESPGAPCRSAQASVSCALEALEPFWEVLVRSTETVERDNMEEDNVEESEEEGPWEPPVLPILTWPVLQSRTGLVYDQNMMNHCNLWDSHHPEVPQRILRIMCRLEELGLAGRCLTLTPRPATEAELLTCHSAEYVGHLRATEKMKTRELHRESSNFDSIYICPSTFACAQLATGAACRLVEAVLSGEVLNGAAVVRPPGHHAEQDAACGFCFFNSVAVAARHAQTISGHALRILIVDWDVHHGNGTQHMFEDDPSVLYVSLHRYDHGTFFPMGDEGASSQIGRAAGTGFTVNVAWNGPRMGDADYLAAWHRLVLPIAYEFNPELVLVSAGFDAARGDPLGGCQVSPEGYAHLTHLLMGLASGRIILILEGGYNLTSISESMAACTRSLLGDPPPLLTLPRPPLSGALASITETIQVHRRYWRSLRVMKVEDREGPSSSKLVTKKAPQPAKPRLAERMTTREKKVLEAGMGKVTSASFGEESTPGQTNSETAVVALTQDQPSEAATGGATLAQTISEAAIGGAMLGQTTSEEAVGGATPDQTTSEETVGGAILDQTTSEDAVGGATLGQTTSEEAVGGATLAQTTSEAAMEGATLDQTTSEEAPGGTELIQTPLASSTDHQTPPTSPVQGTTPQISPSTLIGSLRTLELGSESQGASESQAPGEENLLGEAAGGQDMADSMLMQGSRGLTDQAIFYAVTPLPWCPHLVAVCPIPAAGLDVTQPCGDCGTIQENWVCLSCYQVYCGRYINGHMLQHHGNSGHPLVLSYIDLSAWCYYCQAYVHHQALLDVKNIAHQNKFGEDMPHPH
Method in brief: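 Purified recombinant human HDAC-2 or HDAC-6 at known enzyme concentration with tBOC(Ac)-Lys-AMC as substrate. IC50 is the mean of at least three experiments.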

HCT-116 [9] = assay: Antitumor activity against human HCT116 cells xenografted in mouse assessed as tumor growth inhibition at 40 mg/kg, ip qd for 5 days per week; format: functional; conditions: route intraperitoneal; method in brief: as §4
HL-60 [10] = assay: Induction of histone H4 hyperacetylation in human HL60 cells after 4 hrs by Western blotting; format: functional, cell-based; conditions: HL-60, 4 h; method in brief: as §3
HCT-116 [11] = assay: Antitumor activity against human HCT116 cells xenografted in mouse assessed as tumor growth inhibition at 15 mg/kg, ip qd for 5 days per week; format: functional; conditions: route intraperitoneal; method in brief: as §4
[12] = Inhibition of HDAC assessed as induction of p21WAF1 expression in engineered cell line by luciferase reporter gene assay
Mus musculus [13] = assay: Toxicity in human HCT116 cells xenografted mouse assessed as change in body weight at 40 mg/kg, […]; format: organism-based, HCT-116; set-up: dose 40 mg/kg, route intraperitoneal; conditions: in vivo, ip, 120 h

EC50 (HL-60 [4]) [nM] | IC50 (Histone deacetylase 8) [nM] | IC50 [8] [nM] | EC50 (HL-60 [10]) [nM] | EC50 [12] [nM] | Compound | Activity (PANC-1 [1]) | EC50 (HL-60 [2]) [nM] | Activity (PANC-1 [3]) | EC50 (PC-3) [nM] | T/C (HCT-116 [5]) [%] | EC50 (A549) [nM] | Activity (Mus musculus [6]) [%] | Activity (Mus musculus [7]) [%] | T/C (HCT-116 [9]) [%] | T/C (HCT-116 [11]) [%] | Activity (Mus musculus [13]) [%]
100 | 200 | 100 | 110 | 1000 | CN1CCC[C@@H](n2c(-c3cccc(/C=C/C(=O)NO)c3)nc3ccccc32)C1 | Active | 40 | Active | 50 | 47 | 300 | 1.7 | -2.5 | 45 | 66 | -3.6
– | 25 | 79 | – | – | Cc1nc(-c2cccc(/C=C/C(=O)NO)c2)n(CCc2ccccc2)c1-c1ccccc1 | – | 300 | – | 500 | – | 1000 | – | – | – | – | –
– | 200 | 100 | – | – | CC(C)N(CCn1c(-c2cccc(/C=C/C(=O)NO)c2)nc2ccccc21)C(C)C | – | 5000 | – | 3100 | – | 5000 | – | – | – | – | –
– | 31 | 79 | – | – | Cc1c(-c2ccccc2)nc(-c2cccc(/C=C/C(=O)NO)c2)n1[C@@H]1CCCN(C(C)C)C1 | – | 40 | – | 100 | – | 500 | – | – | – | – | –
– | 310 | 200 | – | – | O=C(/C=C/c1cccc(-c2nc3ccccc3n2CC2CCNCC2)c1)NO | – | > 50000 | – | > 50000 | – | > 50000 | – | – | – | – | –
– | 160 | 40 | – | – | O=C(/C=C/c1cccc(-c2nc3ccccc3n2C2CCCNC2)c1)NO (racemic) | – | 300 | – | 500 | – | 2500 | – | – | – | – | –
– | 79 | 63 | – | – | Cc1c(-c2ccccc2)nc(-c2cccc(/C=C/C(=O)NO)c2)n1CCN1CCOCC1 | – | 300 | – | 1000 | – | 6300 | – | – | – | – | –
– | 63 | 63 | – | – | COc1ccc(-n2c(-c3cccc(/C=C/C(=O)NO)c3)nc3ccccc32)cc1 | – | 500 | – | 1200 | – | 4000 | – | – | – | – | –
– | 40 | 63 | – | – | O=C(/C=C/c1cccc(-c2nc3ccccc3n2Cc2ccccc2)c1)NO | – | 5000 | – | 1200 | – | 6300 | – | – | – | – | –

Compound | EC50 (HL-60 [4]) [nM] | IC50 (Histone deacetylase 8) [nM] | IC50 [8] [nM] | EC50 (HL-60 [10]) [nM] | EC50 [12] [nM] | Activity (PANC-1 [1]) | EC50 (HL-60 [2]) [nM] | Activity (PANC-1 [3]) | EC50 (PC-3) [nM] | T/C (HCT-116 [5]) [%] | EC50 (A549) [nM] | Activity (Mus musculus [6]) [%] | Activity (Mus musculus [7]) [%] | T/C (HCT-116 [9]) [%] | T/C (HCT-116 [11]) [%] | Activity (Mus musculus [13]) [%]
Cc1c(Cc2ccccc2)nc(-c2cccc(/C=C/C(=O)NO)c2)n1CCN1CCOCC1 | – | 50 | 79 | – | – | – | 300 | – | 1000 | – | 4000 | – | – | – | – | –
O=C(/C=C/c1cccc(-c2nc3ccccc3n2CCN2CCOCC2)c1)NO | – | 400 | 160 | – | – | – | 1200 | – | 5000 | – | 25000 | – | – | – | – | –
C[C@@H](c1ccccc1)n1c(-c2cccc(/C=C/C(=O)NO)c2)nc2ccccc21 | – | 16 | 63 | – | – | – | 3100 | – | 16000 | – | 31000 | – | – | – | – | –
CCN1CCC[C@@H](n2c(-c3cccc(/C=C/C(=O)NO)c3)nc(-c3ccccc3)c2C)C1 | – | 31 | 100 | – | – | – | 30 | – | 50 | – | 300 | – | – | – | – | –
Cc1c(Cc2ccccc2)nc(-c2cccc(/C=C/C(=O)NO)c2)n1CCc1ccccc1 | – | 16 | 63 | – | – | – | 200 | – | 500 | – | 800 | – | – | – | – | –
